Measured values: ChEMBL document CHEMBL1134666, “Design, synthesis, and biological evaluation of novel nucleoside and nucleotide analogues as agents against DNA viruses and/or retroviruses” (J Med Chem, 2001)
Converted amounts (≈) assume the structure as drawn.

Assays:
[1] = Inhibitory effects on HSV-1 induced mortality in NMRI mice upon (ip) administration at a dose of 150 mk/kg/day; assay type: functional, Human alphaherpesvirus 1
How it was run: (§1)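 Two-week-old NMRI mice (~7 g, 15-20 per group) were infected ip with 4 × 10⁴ units HSV-1 (KOS). Compound was given ip once daily for 6 consecutive days starting 4 h postinfection; controls received saline. Mean day of symptom onset and of death were recorded, with % symptom-free and % surviving at day 21, when the experiment ended.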

MT4 = test: Cellular toxic effect was determined in MT-4 cells; assay type: functional, cell-based; settings: Homo sapiens
[2] = Inhibitory effects on HSV-1 induced mortality in NMRI mice upon (ip) administration at a dose of 100 mk/kg/day; assay type: functional, Human alphaherpesvirus 1; how it was run: as §1
[3] = Inhibitory effects on HSV-1 induced mortality in NMRI mice upon (ip) administration at a dose of 250 mk/kg/day; assay type: functional, Human alphaherpesvirus 1; how it was run: as §1
[4] = test system: Human immunodeficiency virus 1; test: Inhibition of cytopathogenicity against human HIV-1(IIIB) in MT-4 cells; assay type: functional, organism-based; settings: Human immunodeficiency virus 1, MT4
[5] = test system: Moloney murine sarcoma virus; test: Inhibition of virus-induced cytopathogenicity against moloney murine sarcoma virus(MSV)in CEM cells in cell protection assay; assay type: functional, organism-based; settings: CCRF-CEM
How it was run: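 Cell-protection assay with Moloney murine sarcoma virus in CEM cells; inhibition of virus-induced cytopathogenicity measured and IC50 derived by linear regression from the average of duplicate determinations.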

[6] = test system: Human immunodeficiency virus 2; test: Inhibition of cytopathogenicity against human HIV-2(LAV-2) in MT-4 cells; assay type: functional, organism-based; settings: Human immunodeficiency virus 2, MT4
Adenosine deaminase = target: T1, Adenosine deaminase (Bos taurus, UniProt P56658); test: Inhibitory activity against adenosine deaminase
T1 sequence (P56658 whole entry): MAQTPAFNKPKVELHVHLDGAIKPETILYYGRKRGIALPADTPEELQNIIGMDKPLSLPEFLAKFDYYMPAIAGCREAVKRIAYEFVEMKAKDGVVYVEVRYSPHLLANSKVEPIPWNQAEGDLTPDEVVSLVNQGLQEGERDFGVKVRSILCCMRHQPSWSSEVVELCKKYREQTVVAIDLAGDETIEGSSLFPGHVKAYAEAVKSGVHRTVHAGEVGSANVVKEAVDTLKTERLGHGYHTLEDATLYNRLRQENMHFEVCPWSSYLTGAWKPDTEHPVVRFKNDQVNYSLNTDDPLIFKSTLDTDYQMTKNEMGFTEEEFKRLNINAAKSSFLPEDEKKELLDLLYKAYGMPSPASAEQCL
How it was run: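 Calf mucosal adenosine deaminase. Ki determined by the Kaplan method, with ara-A as substrate and the test compound added to the substrate solutions.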

CCRF-CEM = test: Cellular toxic effect was determined in CEM cells; assay type: functional, cell-based; settings: Homo sapiens
[7] = Inhibitory effect on HSV-1 induced mortality in NMRI mice upon (ip) administration at a dose of 150 mk/kg/day; assay type: functional, Human alphaherpesvirus 1; how it was run: as §1
[8] = Inhibitory effect on HSV-1 induced mortality in NMRI mice upon (ip) administration at a dose of 250 mk/kg/day; assay type: functional, Human alphaherpesvirus 1; how it was run: as §1
Vero [9] = test: Maximum velocity constant of the rate of phosphorylation was determined against Vero cell thymidine kinase; assay type: functional, Chlorocebus sabaeus
Vero [10] = test: Maximum velocity constant of the rate of phosphorylation was determined n the presence of Vero cell thymidine kinase; assay type: functional, Chlorocebus sabaeus
[11] = Inhibitory effect on HSV-1 induced mortality in NMRI mice upon (ip) administration at a dose of 100 mk/kg/day; assay type: functional, Human alphaherpesvirus 1; how it was run: as §1

| Compound | IC50 (MT4) | Animal death [3] | Symptom initiation [3] | IC50 [4] | IC50 [5] | IC50 [6] | IC50 (CCRF-CEM) | further results |
| --- | --- | --- | --- | --- | --- | --- | --- | --- |
| COC1=C(OC)/C(=C/COP(=O)(O)COCCn2cnc3c(N)ncnc32)OC1=O | 265 µg/mL (≈ 600 µM) | >21% | >21% | 1.4 µg/mL (≈ 3.17 µM) | 0.93 µg/mL (≈ 2.11 µM) | 1 µg/mL (≈ 2.27 µM) | 280 µg/mL (≈ 634 µM) | Animal death [1]: >21%; Symptom initiation [1]: >21%; Animal death [2]: >21%; Symptom initiation [2]: >21%; Ki (Adenosine deaminase): > 800 µM |
| Nc1ncnc2ncn(CCOCP(=O)(O)O)c12 | > 300 µg/mL |  |  | 7.8 µg/mL (≈ 28.6 µM) | 27 µg/mL (≈ 98.8 µM) | 9.1 µg/mL (≈ 33.3 µM) | > 300 µg/mL | Symptom initiation [7]: 15%; Animal death [8]: 20% |
| COC1=C(OC)/C(=C/COP(=O)(O)COCCn2cnc3c(O)nc(N)nc32)OC1=O | 14 µg/mL (≈ 30.6 µM) |  |  | 6 µg/mL (≈ 13.1 µM) | 0.02 µg/mL (≈ 0.0437 µM) | 7.1 µg/mL (≈ 15.5 µM) | 13 µg/mL (≈ 28.4 µM) |  |
| Nc1ncnc2ncn(COCCO)c12 |  |  |  |  |  |  |  | Relative Vmax (Vero [9]): <3; Animal death [7]: >21%; Animal death [8]: >21%; Symptom initiation [8]: >21% |
| Nc1ncnc2c1ncn2[C@@H]1O[C@H](COP(=O)(O)O)[C@@H](OP(=O)(O)COCCn2cnc3ncnc(N)c32)[C@H]1O | 298 µg/mL (≈ 495 µM) | >21% | >21% | 5.9 µg/mL (≈ 9.79 µM) | 17 µg/mL (≈ 28.2 µM) | 6.4 µg/mL (≈ 10.6 µM) | > 300 µg/mL | Animal death [2]: >21%; Symptom initiation [2]: 16% |
| COC1=C(OC)/C(=C/COP(=O)(O)OC[C@H]2O[C@@H](n3cnc4c(N)ncnc43)[C@H](O)[C@@H]2OP(=O)(O)COCCn2cnc3ncnc(N)c32)OC1=O | > 300 µg/mL | >21% | >21% | 4.9 µg/mL (≈ 6.36 µM) | 13 µg/mL (≈ 16.9 µM) | 4.2 µg/mL (≈ 5.45 µM) | > 300 µg/mL | Animal death [1]: >21%; Symptom initiation [1]: >21%; Animal death [2]: >21%; Ki (Adenosine deaminase): > 800 µM |
| Nc1ncnc2c1ncn2COCCO |  |  |  |  |  |  |  | Relative Vmax (Vero [10]): <3 |
| Nc1nc2c(ncn2COCCO)c(=O)[nH]1 [ACYCLOVIR] |  | >21% | >21% |  |  |  |  | Animal death [1]: >21% |
| Nc1ncnc2c1ncn2CCOCP(=O)(O)O [ADEFOVIR] | 274 µg/mL (≈ 1000 µM) |  |  | 4.1 µg/mL (≈ 15 µM) | 2 µg/mL (≈ 7.32 µM) | 3.8 µg/mL (≈ 13.9 µM) | 285 µg/mL (≈ 1040 µM) | Animal death [7]: >21%; Animal death [8]: >21%; Symptom initiation [8]: >21%; Animal death [11]: 17% |
| Nc1nc2c(ncn2CCOCP(=O)(O)O)c(=O)[nH]1 [GS-438] | 16 µg/mL (≈ 55.3 µM) |  |  | 16 µg/mL (≈ 55.3 µM) | 0.19 µg/mL (≈ 0.657 µM) | 18 µg/mL (≈ 62.2 µM) | 12 µg/mL (≈ 41.5 µM) |  |
| Nc1ncnc2c1ncn2[C@@H]1O[C@H](CO)[C@@H](O)[C@@H]1O [VIDARABINE] |  |  |  |  |  |  |  | Relative Vmax (Vero [9]): <3 |
